Assay outcomes (PubChem)
Sampled rows, rich in hits. Any-hit rate of the full collection: about 0.72%.
mIAP inh: blocks mouse intestinal alkaline phosphatase | purified mouse IAP, CDP-Star luminescence, 30 min | inhibition, % at 10 µM | 330,000 tested, 0.2% active | AID 2806;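 active = inhibition of at least 40% at 10 µM in the primary screen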;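 note: plate controls were DMSO with enzyme for no effect and no enzyme wells for full effect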
mIAP act: mouse IAP activation | AID 2805 | activation factor at 10 µM | 330,000 tested, 0.24% active | muIAP, CDP-Star luminescence, 30 min; hits give high values; 1 = vehicle-only enzyme signal, 0 = enzyme-free wells;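 active = activation factor of at least 2 at 20 µM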
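Assay system: mouse IAP enzyme; reagent: chemiluminescent substrate CDP-Star; dosing: test compounds delivered from DMSO solution; schedule: 30 min at room temperature; measured by: luminescence from enzymatic CDP-Star hydrolysis; controls: DMSO-only wells and no-enzyme negative control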
bIAP inhibitor: blocks bovine intestinal alkaline phosphatase activity | inhibition, % at 20 µM | 190,000 tested, under 10 active | purified bovine IAP, CDP-star luminescence, 30 min;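 active = over 50% inhibition of intestinal alkaline phosphatase at 20 µM in the single-dose screen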
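Assay system: bovine IAP enzyme; medium: DEA buffer 100 mM, pH 9.8, with MgCl2 1.0 mM, ZnCl2 0.02 mM; doses: 20 µM single dose; incubation: enzyme reaction for 30 min at room temperature; detection: CDP-star luminescence signal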
hIAP act: increases human intestinal alkaline phosphatase activity | P09923 | 330,000 tested, 0.16% active | activation factor at 10 µM | purified human IAP, CDP-Star luminescence, 30 min; hits give high values; 1 = vehicle-only enzyme, 0 = enzyme-free background;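 active = activation factor of the enzyme at least 2-fold when tested at 20 µM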
Target sequence (P09923 whole entry, looked up): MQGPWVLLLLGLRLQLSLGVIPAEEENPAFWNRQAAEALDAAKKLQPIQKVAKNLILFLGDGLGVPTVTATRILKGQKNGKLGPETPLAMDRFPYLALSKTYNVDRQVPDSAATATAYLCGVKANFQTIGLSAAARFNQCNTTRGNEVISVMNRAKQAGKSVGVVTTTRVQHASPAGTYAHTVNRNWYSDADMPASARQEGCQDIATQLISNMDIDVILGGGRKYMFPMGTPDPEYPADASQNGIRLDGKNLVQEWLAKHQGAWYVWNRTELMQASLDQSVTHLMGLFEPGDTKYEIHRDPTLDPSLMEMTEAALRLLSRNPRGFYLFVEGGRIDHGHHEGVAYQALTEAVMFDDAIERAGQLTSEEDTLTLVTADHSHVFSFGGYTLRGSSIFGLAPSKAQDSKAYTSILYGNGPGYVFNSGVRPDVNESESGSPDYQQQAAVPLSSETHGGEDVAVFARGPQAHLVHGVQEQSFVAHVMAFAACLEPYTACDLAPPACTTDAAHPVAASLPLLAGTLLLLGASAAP
bIAP activator: increases bovine intestinal alkaline phosphatase activity; purified bovine IAP, CDP-star luminescence, 30 min; hits give high values; fold of DMSO-control signal, blank-subtracted; activation factor at 20 µM; 200,000 tested, 0.17% active; AID 1016;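 active = activation factor of 2 or more at 20 µM, a signal rise over negative controls twice the positive control's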
hIAP inh: blocks human intestinal alkaline phosphatase. P09923. purified IAP, CDP-Star luminescence, 30 min. inhibition, % at 10 µM. 330,000 tested, 0.12% active;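 active = inhibition reaching a set limit with compound at 10 µM in the primary screen, cut at about 35% in these data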;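 note: plate controls were DMSO wells with enzyme for no effect and no-enzyme buffer wells for full effect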
hIAP act confirm: human IAP activation confirmation; shares compounds with hIAP act; purified IAP, CDP-Star luminescence, 30 min; hits give low values; activation (%Activity, negative = activation), % at 8.3 µM; 880 tested, 10% active; AID 434926;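 active = at least twofold enzyme activation in any of six single-dose repeats, which the averaged readout prints as negative percent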
An asterisk follows results filed as active; · = no result shown; + = active, no number.

SMILES	mIAP inh	mIAP act	bIAP inhibitor	hIAP act	bIAP activator	hIAP inh	hIAP act confirm
CCc1ccc(NC(=O)C2C3CCC(O3)C2C(=O)O)cc1 (stereo unspecified)	2	0.98	·	1.4	·	-43	·
Cc1ccccc1N(CC(=O)NCc1ccccc1)C(=O)CCC(=O)Nc1nccs1	-6	1.1	·	1.1	·	-8	·
NC(=O)c1c(NC(=O)c2ccc(F)cc2)sc2c1CCC2	11	0.89	·	0.63	·	37*	+
Cc1ccc(S(=O)(=O)Nc2ccc3c(c2)OCCO3)c(C)c1NS(C)(=O)=O	2	0.98	·	1	·	-4	·
COc1ccc(C(C)(C)C)cc1NC(=O)COC(=O)CSCc1c(C)noc1C	-6	1.1	·	0.99	·	1	·
CNC(=O)CSc1nc2nn(-c3ccccc3)c(=O)c-2c2n1CCCCC2	-5	1	5	1	1	-1	·
Cc1cc(NC(=O)Cn2nc(C)c([N+](=O)[O-])c2C)no1	9	0.91	-2	0.92	1	8	·
Cc1ccc(-c2cc(C(=O)Nc3cc(C)ccc3C)[nH]n2)c(O)c1	4	0.96	9	1.5	0.9	-49	·
Cc1cccnc1CN1CCN(Cc2nc(C(c3ccccc3)c3ccccc3)no2)CC1	4	0.96	-5	0.93	1.1	7	·
CCOc1ccc(CCNC(=O)c2cc(-c3ccccc3)c(N3CCOCC3)s2)cc1OCC	-116	2.2*	·	2.5*	·	-152	1
CC(/C=N/NC(=O)Cn1cnc2ccccc21)=C\c1ccccc1	8	0.92	12	1.1	0.9	-6	·
CC(C)N(C(=O)[C@H]1C[C@H](CC(=O)NCC23CC4CC(CC(C4)C2)C3)C(=O)N2CCc3c([nH]c4ccc(Cl)cc34)[C@]12C)C(C)C	-32	1.3	·	·	·	·	·
CNc1ccccc1C(=O)OCC(=O)N(CCOC)c1c(N)n(CC(C)C)c(=O)[nH]c1=O	2	0.98	·	1	·	-4	·
Cc1sc2ncnc(N3CCC(C(=O)N(C)CC(=O)Nc4ccc(Cl)c(C(F)(F)F)c4)CC3)c2c1C	-2	1	·	1.2	·	-19	·
O=C(NCC(F)(F)F)Nc1cccnc1	-11	1.1	10	0.46	0.9	54*	7
Cc1ccc(NC(=S)NCCSc2ccc(Cl)cc2)cc1	-127	2.3*	-8	2.3*	1.1	-133	-9
Cn1c(=O)c2sc3c(c2n(CC(=O)Nc2ccccc2)c1=O)COC(C)(C)C3	-4	1	·	0.67	·	34	·
COC(=O)Cc1ccc(NC(=S)NCCSc2ccc(C)cc2)cc1	-69	1.7	18	0.99	0.8	1	·
CC1=NN(c2ccccc2)C(=O)/C1=C\C=C1/N(C)c2ccccc2C1(C)C	36	0.64	-7	0.67	1.1	33	·
Cc1ccc2nc(CCCc3nc4ccc(C)cc4[nH]3)[nH]c2c1	-24	1.2	·	2.7*	·	-171	-60
O=C1CC(=O)N(Cc2cccs2)C(=O)N1	1	0.99	4	0.86	1	14	·
Cc1cc(=O)oc2cc(NC(=O)C(C)N3C(=O)C4CCCCC4C3=O)ccc12 (stereo unspecified)	5	0.95	·	0.94	·	6	·
COc1cc(OC)cc(C(=O)NNC(=O)C(=O)Nc2cc(OC)c(Cl)cc2OC)c1	-2	1	·	0.61	·	39*	-34
O=C(c1cc(S(=O)(=O)N2CCOCC2)ccc1F)N(CCc1ccccc1)Cc1ccccc1	0	0.99	·	1.1	·	-8	·
COc1cc(CSc2ncn[nH]2)c(OC)cc1CSc1ncn[nH]1	12	0.88	-20	2.7*	1.2	-172	-12
SMILES	mIAP inh	mIAP act	bIAP inhibitor	hIAP act	bIAP activator	hIAP inh	hIAP act confirm
Cc1ccc(S(=O)(=O)/N=C2/NC(=O)/C(=C/c3ccc(Br)o3)S2)cc1	31	0.69	-4	0.78	1	22	·
CN1CCN(CCNC(=O)Cn2c(=O)c3cccn3c3ccc(F)cc32)CC1	7	0.93	·	0.61	·	39*	35
COc1ccc(OC(=O)c2cccnc2)cc1	8	0.92	6	0.59	0.9	41*	7
Cc1c(C(=O)NNC(=S)Nc2ccc(S(N)(=O)=O)cc2)oc2ccccc12	19	0.81	·	2.1*	·	-105	-5
Cn1c(CNC(=O)CCNC(=O)c2cccc(F)c2)cc(=O)n(C)c1=O	7	0.93	·	0.62	·	38*	3
CCOC(=O)Cc1csc(NC(=O)CN2C(=O)c3ccccc3S2(=O)=O)n1	8	0.92	-35	2.1*	1.4	-107	7
Cc1c(CCOC(=O)CC23CC4CC(CC(C)(C4)C2)C3)sc[n+]1CC(=O)c1ccccc1	38	0.62	43	0.98	0.6	2	·
CCn1nnc(-c2ccc(N)cc2)n1	-2	1	-7	2*	1.1	-102	-22
CN(C)C1(CNC(=O)C2CCN(S(=O)(=O)c3cc(Cl)ccc3Cl)CC2)CCCCC1	-8	1.1	·	1.2	·	-19	·
CCCOc1ccc(C(=O)NNC(=S)NC(=O)c2ccccc2[N+](=O)[O-])cc1	16	0.84	·	2.1*	·	-114	-23
CC(C)CC(=O)NC(=S)NNC(=O)c1ccc(NC(=O)C2CCCCC2)cc1	-8	1.1	-36	2.3*	1.4	-126	62
CCOCCCNc1nc2c(C)cccn2c(=O)c1/C=C1\SC(=S)N(C(C)CC)C1=O (stereo unspecified)	30	0.7	·	0.64	·	36*	0
Cc1cc(C(=O)NNC(=O)COc2c(C)cc(Br)cc2C)n[nH]1	22	0.78	·	2.2*	·	-120	0
COc1ccc(-c2csc(NC(=O)CCS(=O)(=O)c3ccccc3)n2)c(OC)c1	-3	1	·	1.1	·	-9	·
CC(c1ccccc1)C(Cc1nc2ccccc2[nH]1)c1nc2ccccc2[nH]1 (stereo unspecified)	-71	1.7	-306	2.2*	4.1*	-118	6
OC1(c2cccs2)CN(c2ccc(Br)cc2)C2=[N+]1CCCS2 (stereo unspecified)	5	0.95	·	2.8*	·	-180	18
c1ccc(-c2cccc(-c3ccccn3)n2)nc1	-8	1.1	-16	2.1*	1.2	-105	-113*
S=C(Nc1ccc(Cl)cc1)NC1CC2CCCC(C1)N2C1CCCC1 (stereo unspecified)	-96	2	-50	0.91	1.5	9	·
O=C(CC(c1ccccc1)c1ccccc1)Nc1ncn[nH]1	-40	1.4	-231	2.5*	3.3*	-146	-7
CC(C)c1nnc(NC(=O)CCC(=O)N2CCC(Cc3ccccc3)CC2)s1	6	0.94	·	0.97	·	3	·
COC(=O)c1ccc(N2NC(=O)/C(=C/c3cc(OC)c(O)c(OC)c3)C2=O)cc1	13	0.87	·	0.63	·	37*	-48
O=C(O)/C(=C\c1ccccc1)c1ccc2ccccc2c1	-5	1.1	·	0.62	·	38*	6
CC(=O)CCc1ccc(Oc2nc(-c3cccnc3)nc3ccccc23)cc1	14	0.86	-13	0.64	1.1	36*	42
N#C/C(=C/c1ccc(F)cc1)c1nnc(NC(=O)c2ccccc2)s1	-18	1.2	·	0.93	·	7	·
CCCOc1ccc(C(=O)NNC(=S)NC(C)=O)cc1	10	0.9	-68	2.2*	1.7	-118	-13
